Reference: ChEMBL document CHEMBL1130115 (J Med Chem, 1997)

Legend:
[1] = target: Adenosine receptor A2a (Rattus norvegicus) (UniProt P30543); test: Displacement of specific [3H]-CGS- 21680 binding at Adenosine A2A receptor in rat striatal membranes at the concentration of 10e-4 M; assay type: cell membranes; conditions: Membrane
Outline: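 [3H]CGS 21680 binding to rat striatal membranes, with adenosine deaminase (3 units/mL) during preparation, 30 min 30 °C preincubation and incubation. Reported as % of specific binding displaced at 10^-4 M.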

[2] = target: T1, Adenosine receptor A1 (Rattus norvegicus) (UniProt P25099); test: Displacement of specific [3H](R)-PIA binding at Adenosine A1 receptor from rat brain membranes; assay type: cell membranes; parameters: concentration or dose not given beside the values; conditions: Membrane; concentration not given here
T1 sequence (whole entry): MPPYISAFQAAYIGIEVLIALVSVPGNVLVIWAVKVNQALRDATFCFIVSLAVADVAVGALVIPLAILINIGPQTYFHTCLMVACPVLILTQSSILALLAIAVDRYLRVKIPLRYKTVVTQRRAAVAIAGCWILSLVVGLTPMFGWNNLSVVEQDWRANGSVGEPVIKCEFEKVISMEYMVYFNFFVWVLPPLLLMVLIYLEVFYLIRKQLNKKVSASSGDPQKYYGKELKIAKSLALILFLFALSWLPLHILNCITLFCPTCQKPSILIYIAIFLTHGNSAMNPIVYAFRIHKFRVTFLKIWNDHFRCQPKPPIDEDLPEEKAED

Adenosine receptor A1 = target: T2, Adenosine receptor A1 (Rattus norvegicus, UniProt P25099); test: Displacement of specific [3H](R)-PIA binding at adenosine A1 receptor from rat brain membranes.; assay type: cell membranes, Membrane
T2 sequence (P25099 whole entry): T1 sequence (whole entry)

Adenosine receptor A3 = target: T3, Adenosine receptor A3 (Homo sapiens, UniProt P0DMS8); test: Displacement of specific [125I]AB-MECA binding at human adenosine A3 receptor.
T3 sequence (P0DMS8 whole entry): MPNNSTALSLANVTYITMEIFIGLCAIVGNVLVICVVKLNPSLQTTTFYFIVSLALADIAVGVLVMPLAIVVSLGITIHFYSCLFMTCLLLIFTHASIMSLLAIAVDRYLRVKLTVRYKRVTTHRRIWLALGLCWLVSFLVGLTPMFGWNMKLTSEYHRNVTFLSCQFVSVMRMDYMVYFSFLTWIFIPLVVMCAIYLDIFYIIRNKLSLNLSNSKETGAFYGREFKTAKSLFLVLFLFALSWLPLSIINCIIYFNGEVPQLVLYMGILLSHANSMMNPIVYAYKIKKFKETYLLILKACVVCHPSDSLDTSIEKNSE

[3] = target: Adenosine receptor A2a (Rattus norvegicus) (UniProt P30543); test: Displacement of specific [3H]-CGS- 21680 binding at adenosine A2A receptor in rat striatal membranes.; assay type: cell membranes; parameters: concentration or dose not given beside the values; conditions: Membrane; concentration not given here
Adenosine receptor A2a = Adenosine receptor A2a (Rattus norvegicus, UniProt P30543); test: Displacement of specific [3H]-CGS- 21680 binding at Adenosine A2A receptor in rat striatal membranes.; assay type: cell membranes, Membrane
Sequence of Adenosine receptor A2a (P30543 whole entry): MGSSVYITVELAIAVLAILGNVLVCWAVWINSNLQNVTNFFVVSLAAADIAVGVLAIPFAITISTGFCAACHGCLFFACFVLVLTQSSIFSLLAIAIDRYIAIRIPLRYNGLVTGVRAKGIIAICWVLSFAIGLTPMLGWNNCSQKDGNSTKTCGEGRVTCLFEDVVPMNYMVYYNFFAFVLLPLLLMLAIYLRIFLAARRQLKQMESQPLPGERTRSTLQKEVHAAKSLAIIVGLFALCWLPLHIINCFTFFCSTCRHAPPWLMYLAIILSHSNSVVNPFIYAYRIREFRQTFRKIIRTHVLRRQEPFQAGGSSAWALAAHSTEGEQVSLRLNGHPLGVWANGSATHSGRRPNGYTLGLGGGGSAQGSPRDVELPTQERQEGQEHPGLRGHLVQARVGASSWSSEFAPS

[4] = target: T1, Adenosine receptor A1 (Rattus norvegicus); test: Displacement of specific [3H](R)-PIA binding at Adenosine A1 receptor from rat brain membranes at the concentration of 10e-4 M; assay type: cell membranes; conditions: Membrane
Outline: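 [3H](R)-PIA binding to rat cerebral cortex membranes with adenosine deaminase (3 units/mL) present in preparation, 30 min 30 °C preincubation and incubation. Result given as % of specific binding displaced at 10^-4 M.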

[5] = target: T4, Adenosine receptor A3 (Homo sapiens) (UniProt P0DMS8); test: Displacement of [125I]AB-MECA binding at human Adenosine A3 receptor at 10e-7 M
T4 sequence (whole entry): T3 sequence (P0DMS8 whole entry)
Outline: (§1)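 Nonspecific binding defined with 100 µM (R)-PIA. Compounds dissolved in DMSO, ≤2% in assay. Stopped by rapid filtration over GF/B filters with three buffer rinses; result given as % specific binding displaced at the stated concentration.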

Homo sapiens = species on record: Homo sapiens; test: Selectivity ratio measured as the Ki value of rat A1 receptor to that of hA3 receptor.
[6] = target: T4, Adenosine receptor A3 (Homo sapiens); test: Displacement of [125I]AB-MECA binding at human Adenosine A3 receptor at 10e-5 M; outline: as §1

Sequence of Adenosine receptor A2a (Rattus norvegicus) (P30543 whole entry): as above

CCOC(=O)C1=C(c2ccccc2)N=C(C)/C(=C(/O)OCC)C1C#Cc1cccc(C)c1 (centres undefined)
Displacement [1]: < 10%
inhibition [2]: 41%

CCOCN1C(C)=C(C(=O)OCC)C(C#Cc2ccccc2)C(C(=O)O)=C1c1ccccc1 (centres undefined)
Ki (Adenosine receptor A1): 19.1 µM
Ki (Adenosine receptor A3): > 100 µM
inhibition [3]: 36%

CCOC(=O)C1=C(c2ccccc2)N=C2CCCC(O)=C2C1C#Cc1ccccc1 (centres undefined)
inhibition [3]: 22%

CCOC(=O)C1=C(c2ccccc2)N=C(C)/C(=C(/O)OCc2ccccc2)C1C#Cc1ccccc1 (centres undefined)
Displacement [1]: < 10%
inhibition [2]: 24%

CCO/C(O)=C1\C(C)=NC(c2ccccc2)=C(C(=O)OCc2cccc([N+](=O)[O-])c2)C1C#Cc1ccccc1 (centres undefined)
Displacement [1]: < 10%
inhibition [2]: 28.2%

CCO/C(O)=C1\C(CC)=NC(c2ccccc2)=C(C(=O)OCc2ccccc2)C1C#Cc1ccccc1 (centres undefined)
Displacement [1]: < 10%
inhibition [2]: 25%

CCO/C(O)=C1\C(C)=NC(c2ccccc2)=C(C(=O)OCc2ccccc2C)C1C#Cc1ccccc1 (centres undefined)
inhibition [3]: 13%
inhibition [2]: 16%

CCO/C(O)=C1\C(C)=NC(c2ccccc2)=C(C(=O)OCc2ccccc2)C1C#Cc1ccccc1 (centres undefined)
Displacement [1]: < 10%

CCO/C(O)=C1\C(C)=NC(c2ccccc2)=C(C(=O)OCc2ccc(C(=O)OCC(Cl)(Cl)Cl)cc2)C1C#Cc1ccccc1 (centres undefined)
inhibition [3]: 11%
inhibition [2]: 33%

CCO/C(O)=C1\C(C)=NC(c2ccccc2)=C(C(=O)OCc2ccc([N+](=O)[O-])cc2)C1C#Cc1ccccc1 (centres undefined)
Displacement [1]: < 10%
inhibition [2]: 29%

CCO/C(O)=C1\C(C)=NC(c2ccccc2)=C(C(=O)OCc2ccc(C(F)(F)F)cc2)C1C#Cc1ccccc1 (centres undefined)
inhibition [3]: 15%
inhibition [2]: 32%

Cc1ccc(-c2oc3ccc(Cl)cc3c(=O)c2Cl)c(OC(C)C)c1
Ki (Adenosine receptor A1): 100 µM
Ki (Adenosine receptor A2a): > 100 µM

CCOC(=O)C1=C(c2ccccc2)N=C(C)/C(=C(/O)OCC)C1c1cccs1 (centres undefined)
inhibition [3]: 36%

CCO/C(O)=C1\C(C)=NC(c2ccccc2)=C(C(=O)OCC(OC)c2ccccc2)C1C#Cc1ccccc1 (centres undefined)
inhibition [3]: 33%

CCO/C(O)=C1\C(C)=NC(c2ccccc2)=C(C(=O)OCc2ccc(C)cc2)C1C#Cc1ccccc1 (centres undefined)
Displacement [4]: < 10%
inhibition [3]: 17%

CCOC(=O)C1=C(c2ccccc2)N=C(C)/C(=C(/O)SCC)C1C#Cc1ccccc1 (centres undefined)
Ki (Adenosine receptor A2a): 5.15 µM

COC(=O)C1=C2C=CN(C)C=C2c2nc(-c3ccccc3)nn2C1
Ki (Adenosine receptor A3): 0.013 µM

C=CCO/C(O)=C1\C(C)=NC(c2ccccc2)=C(C(=O)OCC)C1/C=C/c1ccc([N+](=O)[O-])cc1 (centres undefined)
Displacement [4]: < 10%
inhibition [3]: 15%

CCO/C(O)=C1\C(C)=NC(c2ccccc2)=C(C(=O)OCc2ccc(C(=O)NCCN)cc2)C1C#Cc1ccccc1 (centres undefined)
Displacement [5]: < 10%
inhibition [3]: 39%
inhibition [2]: 68%

CCOC(=O)C1=C(c2ccccc2)N=C(C)/C(=C(/O)OCC)C1C#Cc1ccccc1 (centres undefined)
inhibition [3]: 26%

CCOC(=O)C1=C(c2ccccc2)NC(C)=C(C(C)=O)C1C#Cc1ccccc1 (centres undefined)
inhibition [3]: 17%

CCOC(=O)C1=C(C)N(COC)C(c2ccccc2)=C(C(=O)OCC[Si](C)(C)C)C1C#Cc1ccccc1 (centres undefined)
Displacement [4]: < 10%
inhibition [3]: 27%

CCO/C(O)=C1\C(C)=NC(c2ccccc2)=C(C(=O)SCC)C1C#Cc1ccccc1 (centres undefined)
inhibition [3]: 17%

CCO/C(O)=C1\C(C)=NC(c2ccccc2)=C(C(=O)OCCCc2ccccc2)C1C#Cc1ccccc1 (centres undefined)
Displacement [4]: < 10%
Displacement [1]: < 10%

CCOC(=O)C1=C(C)NC(C)=C(C(=O)OC)C1C#Cc1ccccc1 (centres undefined)
Selectivity ratio (Homo sapiens): 5.7

CCOC(=O)C1=C(C(F)(F)F)N=C(C)/C(=C(/O)OCC)C1C#Cc1ccccc1 (centres undefined)
inhibition [3]: 25%

CCOC(=O)C1=C(c2ccccc2)N=C(C)/C(=C(/O)OCC)C1c1cc2ccccc2o1 (centres undefined)
Displacement [1]: < 10%

CCCO/C(O)=C1\C(C)=NC(c2ccccc2)=C(C(=O)OCc2ccccc2)C1C#Cc1ccccc1 (centres undefined)
inhibition [3]: 16%
inhibition [2]: 21%

CCOC(=O)C1=C(c2ccccc2)N=C(C)/C(=C(/O)OCC)C1c1ccccn1 (centres undefined)
inhibition [3]: 25%

CCO/C(O)=C1\C(C)=NC(c2ccccc2)=C(C(=O)OC(C)(C)C)C1C#Cc1ccccc1 (centres undefined)
inhibition [3]: 27%

CCO/C(O)=C1\C(C)=NC(c2ccccc2)=C(C(=O)OCc2cc([N+](=O)[O-])cc([N+](=O)[O-])c2)C1C#Cc1ccccc1 (centres undefined)
inhibition [3]: 40%
inhibition [2]: 20%

CCOC(=O)C1=C(c2ccccc2)N=C(C)/C(=C(/O)OCC)C1/C=C/c1ccc(N)cc1 (centres undefined)
inhibition [3]: 26%

CCNC(=O)C1=C(c2ccccc2)N(COCC)C(C)=C(C(=O)OCC)C1C#Cc1ccccc1 (centres undefined)
inhibition [3]: 35%

CCO/C(O)=C1\C(C)=NC(c2ccccc2)=C(C(=O)OCc2cccc(C)c2)C1C#Cc1ccccc1 (centres undefined)
Displacement [4]: < 10%
inhibition [3]: 16%

CCOC(=O)C1=C(c2ccccc2)N=C(C)/C(=C(/O)OCC)C1c1ccncc1 (centres undefined)
Ki (Adenosine receptor A2a): 44.7 µM

CCO/C(O)=C1\C(C)=NC(c2ccccc2)=C(C(=O)OCCc2ccccc2)C1C#Cc1ccccc1 (centres undefined)
Displacement [4]: < 10%
Displacement [1]: < 10%

CCOC(=O)C1=C(c2ccccc2)N=C(C)/C(=C(/O)OCC)C1c1ccco1 (centres undefined)
inhibition [3]: 45%

CCNC(=O)C1=C(C)NC(c2ccccc2)=C(C(=O)OCC)C1C#Cc1ccccc1 (centres undefined)
inhibition [3]: 19%

CCO/C(O)=C1\C(C)=NC(c2ccccc2)=C(C(=O)OCc2cccc(I)c2)C1C#Cc1ccccc1 (centres undefined)
inhibition [3]: 19%
inhibition [2]: 14%

CCOC(=O)C1=C(c2ccccc2)N=C(C)/C(=C(/O)OCC)C1C#Cc1ccc([N+](=O)[O-])cc1 (centres undefined)
inhibition [3]: 24%

CCOC(=O)C1=C(c2ccccc2)N=C(C)/C(=C(/O)OCC)C1c1cccnc1 (centres undefined)
inhibition [3]: 40%

CCNC(=O)C1=C(c2ccccc2)N=C(C)/C(=C(/O)OCC)C1C#Cc1ccccc1 (centres undefined)
inhibition [3]: 47%

CCOC(=O)C1=C(c2ccccc2)N=C(C)/C(=C(/O)OCC)C1c1ccccc1 (centres undefined)
Displacement [1]: < 10%

CCOC(=O)C1=C(C)N=C(C)/C(=C(/O)OCC)C1c1cccs1 (centres undefined)
inhibition [3]: 25%

CCOC(=O)C1=C(c2ccccc2)N=C(C)/C(=C(/O)OC(C)(C)C)C1C#Cc1ccccc1 (centres undefined)
inhibition [3]: 20%

CCOCN1C(C)=C(C(=O)OCC)C(C#Cc2ccccc2)C(C(=O)OCC[Si](C)(C)C)=C1c1ccccc1 (centres undefined)
inhibition [3]: 19%
inhibition [2]: 13%

CCO/C(O)=C1\C(C)=NC(c2ccccc2)=C(C(=O)OCC[Si](C)(C)C)C1C#Cc1ccccc1 (centres undefined)
inhibition [3]: 18%

CCO/C(O)=C1\C(C)=NC(c2ccccc2)=C(C(=O)OCc2cc(C(F)(F)F)cc(C(F)(F)F)c2)C1C#Cc1ccccc1 (centres undefined)
Displacement [4]: < 10%
inhibition [3]: 29%

CCO/C(O)=C1\C(C)=NC(c2ccccc2)=C(C(=O)O)C1C#Cc1ccccc1 (centres undefined)
Displacement [6]: < 10%
inhibition [3]: 16%
